Here are results for one molecule from ChEMBL document CHEMBL1275591, “Cellular pharmacodynamics of the novel biaryloxazolidinone radezolid: studies with infected phagocytic and nonphagocytic cells, using Staphylococcus aureus, Staphylococcus epidermidis, Listeria monocytogenes, and Legionella pneumophila” (Antimicrob Agents Chemother, 2010).

Structures are written as SMILES. Values after ≈ are worked out from the molar mass of the structure shown.

For data set [1], the system named is Staphylococcus epidermidis. The data set can be described thus: Bacteriostatic activity against Staphylococcus epidermidis infected in THP1 cells after 24 hrs. In kind it is functional, THP-1. The gist of the method:
(§1)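 Bacteria were phagocytosed by human THP-1 macrophage-like cells, then exposed to a range of drug concentrations for a fixed time: 24 h for S. aureus, S. epidermidis and L. monocytogenes, 48 h for L. pneumophila. Change in CFU versus the initial inoculum was fitted with a sigmoidal curve to give Emin, Emax (relative maximal efficacy), EC50 and static concentration (Cs).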

For data set [2], the system named is Staphylococcus aureus. The data set can be described thus: Antimicrobial activity against linezolid-susceptible Staphylococcus aureus SA238 infected in THP1 cells assessed as log reduction in bacterial count after 24 hrs. In kind it is functional, THP-1. In short, it runs like this:
as §1

The subject of data set [3] is Staphylococcus aureus. The data set can be described thus: Antimicrobial activity against linezolid-susceptible Staphylococcus aureus NRS384 infected in THP1 cells after 24 hrs. The settings on record: NRS384, THP-1, 24 h. The format is functional, organism-based. In short, it runs like this:
as §1

In data set [4] the test system is Staphylococcus aureus. As to the kind of experiment: Antimicrobial activity against linezolid-susceptible Staphylococcus aureus NRS18 infected in THP1 cells after 24 hrs. In kind it is functional, organism-based. The settings on record: NRS18, THP-1, 24 h. The gist of the method:
as §1

Data set [5] concerns Staphylococcus aureus. The data set can be described thus: Bacteriostatic activity against linezolid-susceptible Staphylococcus aureus ATCC 25923 infected in THP1 cells after 24 hrs. The format is functional, THP-1. The gist of the method:
(§2)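 Human THP-1 myelomonocytic (macrophage-like) cells infected with S. aureus, then exposed 24 h to a range of antibiotic concentrations. CFU change was measured against the initial inoculum. A sigmoidal dose-response curve was fitted to give Emin, Emax and EC50, and the apparent static concentration (Cs) was taken from the fit.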

For data set [6], the system named is Staphylococcus aureus. The data set can be described thus: Bacteriostatic activity against linezolid-susceptible Staphylococcus aureus SA040 infected in THP1 cells after 24 hrs. The format is functional, THP-1. In short, it runs like this: as §2
The test system of data set [7] is Staphylococcus aureus. As to the kind of experiment: Bacteriostatic activity against linezolid-resistant Staphylococcus aureus SA238L infected in THP1 cells after 24 hrs. The format is functional, THP-1. The gist of the method: as §2
For data set [8], the system named is Staphylococcus aureus. The data set can be described thus: Bacteriostatic activity against linezolid-susceptible Staphylococcus aureus SA238 infected in HUVEC cells after 24 hrs. In kind it is functional. In short, it runs like this: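 HUVEC were grown in endothelial growth medium on gelatin-treated flasks. They were infected with 2 × 10^6 bacteria/ml for 1 h phagocytosis, then exposed 24 h to graded antibiotic concentrations. CFU change from the initial inoculum was fitted to a sigmoidal curve to obtain the static concentration (Cs).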

Data set [9] relates to Staphylococcus aureus. As to the kind of experiment: Antimicrobial activity against linezolid-susceptible Staphylococcus aureus SA238 infected in human osteoblasts cells assessed as log reduction in bacterial count after 24 hrs. In kind it is functional. The gist of the method: (§3)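 S. aureus was internalized by adherent nonphagocytic cells: Calu-3, HUVEC, keratinocytes on collagen-coated wells, osteoblasts, or rat embryo fibroblasts. Inoculum was 5 × 10^7 to 1 × 10^8 bacteria/ml with 2 h phagocytosis (HUVEC: 2 × 10^6/ml, 1 h). Cells were then exposed to graded drug concentrations for 24 h. CFU change versus the original inoculum was fitted sigmoidally for Emax and Cs.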

Data set [10] deals with Staphylococcus aureus. As to the kind of experiment: Antimicrobial activity against linezolid-resistant Staphylococcus aureus SA238L infected in human osteoblasts cells assessed as log reduction in bacterial count after 24 hrs. The format is functional. The gist of the method:
as §3

Data set [11] concerns HUVEC. The data set can be described thus: Ratio of drug level for cellular to extracellular region of Staphylococcus aureus infected HUVEC cells at 4 mg/liter after 2 hrs. The format is ADME, cell-based. The note with it: human. The gist of the method: (§4)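 Cells were exposed to [14C]radezolid for 2 or 24 h. Cell-associated drug in lysates was measured by liquid scintillation counting (detection limit 0.003 mg/liter; linear 0.01–0.78 mg/liter). Content was normalised to cell protein (Lowry). It was converted to apparent cellular concentration at 5 μl per mg protein and expressed relative to the extracellular concentration.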

Data set [12] in a line: Ratio of drug level for cellular to extracellular region of Staphylococcus aureus infected human osteoblast at 4 mg/liter after 24 hrs. In kind it is ADME, cell-based. In short, it runs like this: as §4
Data set [13] deals with Staphylococcus aureus. As to the kind of experiment: Antimicrobial activity against linezolid-susceptible Staphylococcus aureus SA238 infected in THP1 cells at pH 7.4 after 24 hrs. The format is functional, organism-based. The note with it: SA238, THP-1, 24 h.
The subject of data set [14] is Staphylococcus aureus. The data set can be described thus: Antimicrobial activity against linezolid-susceptible Staphylococcus aureus SA238 infected in THP-1 cells at pH 5.5 after 24 hrs. The note with it: SA238, THP-1, 24 h. The format is functional, organism-based.
Data set [15] relates to Staphylococcus aureus. As to the kind of experiment: Antimicrobial activity against Staphylococcus aureus ATCC 25923 infected in THP-1 cells assessed as log reduction in bacterial count at 1 mg/L after 5 hrs. The format is functional. In short, it runs like this: (§5)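 Time-course test with S. aureus ATCC 25923, either in Mueller-Hinton broth or after phagocytosis by THP-1 cells. Samples were taken over a 5 h incubation with drug at 1 mg/liter. Read-out was the change in CFU relative to the initial inoculum, reported as means.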

For data set [16], the system named is Staphylococcus aureus. As to the kind of experiment: Antimicrobial activity against Staphylococcus aureus ATCC 25923 assessed as log reduction in bacterial count at 1 mg/L after 5 hrs. In kind it is functional. In short, it runs like this:
as §5

Usually EC50 stands for the midpoint of the concentration-response curve. A high value points to lower potency in that assay.

As for `CC(=O)NC[C@H]1CN(c2ccc(-c3ccc(CNCc4cnn[nH]4)cc3)c(F)c2)C(=O)O1` [RADEZOLID], the Activity turned out to be 0.03 mg/L in data set [1]; 0.91 mg/L in data set [5]; 0.21 mg/L in [6]; 0.97 mg/L in [7]; 0.6 mg/L in data set [8]. The log10cfu in data set [2] is on record as -0.79; in [9], 0.6; in [10] it was 0.6; in [15], 0.5; in [16], 2. In addition, the EC50 is 0.07 µg/mL (≈ 0.16 µM) in data set [3], 0.09 µg/mL (≈ 0.205 µM) in data set [4], 0.31 µg/mL (≈ 0.707 µM) in data set [13] and 0.02 µg/mL (≈ 0.0456 µM) in data set [14]. Also, the Ratio turned out to be 9.5 in [11] and 9.7 in data set [12].
